According to ChEMBL document CHEMBL3603779, “Identification and Optimization of Benzimidazole Sulfonamides as Orally Bioavailable Sphingosine 1-Phosphate Receptor 1 Antagonists with in Vivo Activity” (J Med Chem, 2015):
Active and inactive are the calls of the source. No cut-off for these calls is given here.

Legend:
[1] = Clearance in Han Wistar rat at 4 mg/kg, iv by LCMS/MS method; assay type: ADME, organism-based; conditions: in vivo
Mus musculus [2] = assay: Increase in pulmonary vascular permeability in NCr mouse lung assessed as induction of capillary leakage in at 50 mg/kg, po administered a single oral dose by Evans blue dye assay; assay type: functional, organism-based
Method in brief: (§1)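 Female NCr nude mice (4 per cohort) given a single oral dose, 20 or 50 mg/kg, or vehicle (0.5% HPMC, 0.1% Tween 80). Evans blue dye (20 mg/kg) injected 1 h later. After 30 min, mice anesthetized and perfused with 0.9% saline; lung dye measured by spectrophotometry and normalized to vehicle-treated animals.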

[3] = Oral bioavailability in beagle dog at 5 mg/kg by LCMS/MS method; assay type: ADME, organism-based, Canis lupus familiaris; conditions: in vivo
[4] = Clearance in beagle dog at 2 mg/kg, iv by LCMS/MS method; assay type: ADME, organism-based, Canis lupus familiaris; conditions: in vivo
[5] = Volume of distribution at steady state in beagle dog at 2 mg/kg, iv by LCMS/MS method; assay type: ADME, organism-based, Canis lupus familiaris; conditions: in vivo, read-out: Vdss
[6] = Volume of distribution at steady state in Han Wistar rat at 4 mg/kg, iv by LCMS/MS method; assay type: ADME, organism-based; conditions: in vivo, read-out: Vdss
[7] = Antitiumor activity against human Calu6 cells xenografted in NCr mouse assessed as tumor growth at 50 mg/kg, po bid dosed on day 11 to 33; assay type: functional; conditions: Calu-6, po, read-out: GI
Method in brief: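 Calu6 xenografts in female NCr-nude mice, oral dosing twice daily. Schedules: 20 mg/kg BID on days 13-32, or 50 mg/kg BID on days 11-33. Vehicle (HPMC) controls n=20, treated n=14. Tumor volume compared with controls.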

Calu-6 [8] = assay: Increase in pulmonary vascular permeability in tumor of human Calu6 cells xenografted NCr mouse assessed as induction of capillary leakage in at 50 mg/kg, po by Evans blue dye assay; assay type: functional, organism-based
[9] = Half life in beagle dog at 2 mg/kg, iv by LCMS/MS method; assay type: ADME, organism-based, Canis lupus familiaris; conditions: in vivo
[10] = Cmax in beagle dog at 5 mg/kg, po by LCMS/MS method; assay type: ADME, organism-based, Canis lupus familiaris; design: dose 5 mg/kg, route oral; conditions: in vivo
[11] = Half life in Han Wistar rat at 4 mg/kg, iv by LCMS/MS method; assay type: ADME, organism-based; conditions: in vivo
COLO 205 [12] = assay: Increase in pulmonary vascular permeability in tumor of human COLO205 cells xenografted NCr mouse assessed as induction of capillary leakage in at 50 mg/kg, po by Evans blue dye assay; assay type: functional, organism-based
Calu-6 [13] = assay: Antitiumor activity against human Calu6 cells xenografted in NCr mouse assessed as tumor growth at 20 mg/kg, po bid dosed on day 13 to 32
Calu-6 [14] = assay: Increase in pulmonary vascular permeability in tumor of human Calu6 cells xenografted NCr mouse assessed as induction of capillary leakage in at 20 mg/kg, po by Evans blue dye assay; assay type: functional, organism-based
[15] = Clearance in beagle dog at 2.5 mg/kg, iv by LCMS/MS method; assay type: ADME, organism-based, Canis lupus familiaris; conditions: in vivo
Mus musculus [16] = assay: Increase in pulmonary vascular permeability in NCr mouse lung assessed as induction of capillary leakage in at 20 mg/kg, po administered a single oral dose by Evans blue dye assay; assay type: functional, organism-based; method in brief: as §1
[17] = Half life in Han Wistar rat at 3 mg/kg, iv by LCMS/MS method; assay type: ADME, organism-based; conditions: in vivo
[18] = Oral bioavailability in beagle dog at 10 mg/kg by LCMS/MS method; assay type: ADME, organism-based, Canis lupus familiaris; conditions: in vivo
[19] = Half life in beagle dog at 2.5 mg/kg, iv by LCMS/MS method; assay type: ADME, organism-based, Canis lupus familiaris; conditions: in vivo
[20] = Cmax in beagle dog at 10 mg/kg, po by LCMS/MS method; assay type: ADME, organism-based, Canis lupus familiaris; design: dose 10 mg/kg, route oral; conditions: in vivo
COLO 205 [21] = assay: Increase in pulmonary vascular permeability in tumor of human COLO205 cells xenografted NCr mouse assessed as induction of capillary leakage in at 20 mg/kg, po by Evans blue dye assay; assay type: functional, organism-based
[22] = Volume of distribution at steady state in beagle dog at 2.5 mg/kg, iv; assay type: ADME, organism-based, Canis lupus familiaris; conditions: in vivo, read-out: Vdss
[23] = Volume of distribution at steady state in Han Wistar rat at 3 mg/kg, iv by LCMS/MS method; assay type: ADME, organism-based; conditions: in vivo, read-out: Vdss

SMILES: CCn1c([C@@H](C)NS(=O)(=O)c2ccc(C#N)nc2)nc2cnc(C3CC3)cc21
- clearance [1]: 10 mL/min/kg
- Activity (Mus musculus [2]): Active
- bioavailability [3]: 71%
- clearance [4]: 2 mL/min/kg
- Vd [5]: 0.7 L/kg
- Vd [6]: 1.3 L/kg
- inhibition in vivo at 50 mg/kg [7]: 32%
- Activity (Calu-6 [8]): inactive
- half-life [9]: 4.6 h
- Cmax [10]: 10.7 µM
- half-life [11]: 2.9 h
- Activity (COLO 205 [12]): inactive

SMILES: CCn1c([C@@H](C)NS(=O)(=O)c2ccc(C#N)nc2)nc2cnc(C(F)(F)F)cc21
- growth inhibition (GI) (Calu-6 [13]): inactive
- Activity (Calu-6 [14]): inactive
- clearance [15]: 2 mL/min/kg
- Activity (Mus musculus [16]): Active
- half-life [17]: 2.4 h
- bioavailability [18]: 81%
- half-life [19]: 4.9 h
- Cmax [20]: 31.1 µM
- Activity (COLO 205 [21]): inactive
- Vd [22]: 0.6 L/kg
- Vd [23]: 1.2 L/kg
